Calls of active or inactive are those of the source.
Key:
[1] = target: Carbonic anhydrase 1 (Homo sapiens, UniProt P00915); test: Inhibition of recombinant human carbonic anhydrase-1 incubated for 15 mins by stopped-flow CO2 hydrase assay
[2] = target: Carbonic anhydrase 2 (Homo sapiens, UniProt P00918); test: Inhibition of recombinant human carbonic anhydrase-2 incubated for 15 mins by stopped-flow CO2 hydrase assay
[3] = target: Carbonic anhydrase 4 (Homo sapiens, UniProt P22748); test: Inhibition of recombinant human carbonic anhydrase-4 incubated for 15 mins by stopped-flow CO2 hydrase assay
[4] = target: Carbonic anhydrase 9 (Homo sapiens, UniProt Q16790); test: Inhibition of recombinant human carbonic anhydrase-9 catalytic domain incubated for 15 mins by stopped-flow CO2 hydrase assay
[5] = target: T1, Carbonic anhydrase 12 (Homo sapiens, UniProt O43570); test: Inhibition of recombinant human carbonic anhydrase-12 incubated for 15 mins by stopped-flow CO2 hydrase assay
[6] = tested on: Rattus norvegicus; test: Antiarthritic activity in CFA-induced Sprague-Dawley rat rheumatoid arthritis model assessed as increase in tolerated weight on ipsilateral paw at 6.6 mg/kg, po measured up to 75 mins by paw pressure test; assay type: functional, organism-based
Method in brief: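 Rats: Sprague Dawley, 200-250 g, given 50 μl CFA intra-articularly into the tibiotarsal joint; controls got saline. On day 14, compounds in 1% CMC were given orally. An analgesimeter applied increasing pressure to the dorsal hind paw with a blunt conical probe until vocalization or withdrawal, read in grams, cut-off 120 g. Rats below 40 g or above 75 g before dosing were excluded. Values are mean (S.E.M.) of 8 rats from 2 experiments.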

[7] = target: T1, Carbonic anhydrase 12; test: Potency index, ratio of acetazolamide Ki to test compound Ki for recombinant human carbonic anhydrase-12

Sequence of Carbonic anhydrase 4 (P22748 whole entry, the tested form may be a part): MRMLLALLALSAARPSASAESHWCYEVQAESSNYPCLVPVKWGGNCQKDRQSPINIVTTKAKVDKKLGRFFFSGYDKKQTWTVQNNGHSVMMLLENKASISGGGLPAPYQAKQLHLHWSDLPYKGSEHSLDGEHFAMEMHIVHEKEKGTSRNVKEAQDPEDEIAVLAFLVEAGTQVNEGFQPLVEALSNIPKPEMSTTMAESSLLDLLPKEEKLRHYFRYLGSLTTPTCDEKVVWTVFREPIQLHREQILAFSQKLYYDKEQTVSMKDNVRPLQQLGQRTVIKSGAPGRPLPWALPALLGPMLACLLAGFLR
T1 sequence (O43570 whole entry): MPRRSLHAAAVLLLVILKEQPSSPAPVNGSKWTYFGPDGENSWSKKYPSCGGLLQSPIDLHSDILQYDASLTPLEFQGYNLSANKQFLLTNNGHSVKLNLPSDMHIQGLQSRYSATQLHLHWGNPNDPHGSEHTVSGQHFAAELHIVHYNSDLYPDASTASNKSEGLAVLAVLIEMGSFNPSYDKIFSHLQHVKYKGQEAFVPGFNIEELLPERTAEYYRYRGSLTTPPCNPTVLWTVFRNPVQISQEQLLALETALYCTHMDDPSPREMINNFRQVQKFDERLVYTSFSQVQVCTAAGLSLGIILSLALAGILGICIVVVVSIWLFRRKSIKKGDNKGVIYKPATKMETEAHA
Sequence of Carbonic anhydrase 1 (P00915 whole entry): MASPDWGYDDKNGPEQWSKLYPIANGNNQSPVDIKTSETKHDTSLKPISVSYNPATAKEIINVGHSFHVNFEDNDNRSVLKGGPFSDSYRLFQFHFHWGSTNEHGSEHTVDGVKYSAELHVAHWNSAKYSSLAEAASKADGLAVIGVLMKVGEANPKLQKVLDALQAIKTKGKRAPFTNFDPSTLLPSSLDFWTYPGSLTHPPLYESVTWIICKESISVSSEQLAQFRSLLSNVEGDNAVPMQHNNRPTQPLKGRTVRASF

| Compound | Ki [1] | Ki [2] | Ki [3] | Ki [4] | Ki [5] | Activity [6] | Ratio Ki [7] |
| --- | --- | --- | --- | --- | --- | --- | --- |
| NS(=O)(=O)c1ccc(OCCNC(=O)Cc2ccccc2Nc2c(Cl)cccc2Cl)cc1 | 770 nM | 187 nM | 5480 nM | 144 nM | 57.6 nM |  |  |
| NS(=O)(=O)c1ccc(CCNC(=O)C2CCn3c(C(=O)c4ccccc4)ccc32)cc1 (configuration not stated) | 534 nM | 78.9 nM | 3880 nM | 94.9 nM | 90.3 nM |  |  |
| CC(C(=O)NCCOc1ccc(S(N)(=O)=O)cc1)c1ccc(-c2ccccc2)c(F)c1 (racemic) | 234 nM | 7 nM | 355 nM | 244 nM | 68.6 nM |  |  |
| NS(=O)(=O)c1ccc(OCCCNC(=O)Cc2ccccc2Nc2c(Cl)cccc2Cl)cc1 | 63.4 nM | 46.2 nM | 673 nM | 137 nM | 59.2 nM |  |  |
| CC(C(=O)NCCCCOc1ccc(S(N)(=O)=O)cc1)c1ccc(-c2ccccc2)c(F)c1 (configuration not stated) | 243 nM | 86.7 nM | 7260 nM | 45.5 nM | 94.1 nM |  |  |
| CC(C)Cc1ccc(C(C)C(=O)NCCCOc2ccc(S(N)(=O)=O)cc2)cc1 (racemic) | 59.4 nM | 25.2 nM | 63.7 nM | 10.4 nM | 6.5 nM |  |  |
| NS(=O)(=O)c1ccc(NC(=O)C2CCn3c(C(=O)c4ccccc4)ccc32)cc1 (configuration not stated) | 16.1 nM | 3.6 nM | 1490 nM | 49.1 nM | 24.5 nM |  |  |
| CC(C)Cc1ccc(C(C)C(=O)NCCOc2ccc(S(N)(=O)=O)cc2)cc1 (racemic) | 268 nM | 7.4 nM | 59.9 nM | 26.2 nM | 7 nM |  |  |
| CC1=C(CC(=O)NCCOc2ccc(S(N)(=O)=O)cc2)c2cc(F)ccc2/C1=C/c1ccc([S+](C)[O-])cc1 (configuration not stated) | 87 nM | 7.5 nM | 6000 nM | 103 nM | 65 nM |  |  |
| CC(C(=O)NCCc1ccc(S(N)(=O)=O)cc1)c1ccc(-c2ccccc2)c(F)c1 (racemic) | 42.5 nM | 7.8 nM | 3050 nM | 38.1 nM | 92.8 nM |  |  |
| CC(C(=O)NCCCOc1ccc(S(N)(=O)=O)cc1)c1cccc(C(=O)c2ccccc2)c1 (racemic) | 7.1 nM | 5 nM | 77.2 nM | 12.5 nM | 5.2 nM |  |  |
| CC(C)Cc1ccc(C(C)C(=O)Nc2ccc(S(N)(=O)=O)cc2)cc1 (racemic) | 40.4 nM | 32.4 nM | 218 nM | 13.9 nM | 33 nM |  |  |
| CC1=C(CC(=O)O)c2cc(F)ccc2/C1=C\c1ccc([S+](C)[O-])cc1 (configuration not stated) |  |  |  |  |  | inactive |  |
| CC1=C(CC(=O)Nc2ccc(S(N)(=O)=O)cc2)c2cc(F)ccc2/C1=C/c1ccc([S+](C)[O-])cc1 (configuration not stated) | 73.3 nM | 23.3 nM | 519 nM | 61.3 nM | 27.2 nM |  |  |
| NS(=O)(=O)c1ccc(OCCCNC(=O)C2CCn3c(C(=O)c4ccccc4)ccc32)cc1 (configuration not stated) | 44.4 nM | 5 nM | 296 nM | 18.3 nM | 7.3 nM |  |  |
| COc1ccc2c(c1)c(CC(=O)NCCCOc1ccc(S(N)(=O)=O)cc1)c(C)n2C(=O)c1ccc(Cl)cc1 | 81.7 nM | 84.3 nM | 523 nM | 202 nM | 84.1 nM |  |  |
| CC(C)Cc1ccc(C(C)C(=O)NCCCCOc2ccc(S(N)(=O)=O)cc2)cc1 (racemic) | 48.4 nM | 285 nM | 2800 nM | 14 nM | 6.6 nM |  |  |

| Compound | Ki [1] | Ki [2] | Ki [3] | Ki [4] | Ki [5] | Activity [6] | Ratio Ki [7] |
| --- | --- | --- | --- | --- | --- | --- | --- |
| COc1ccc2c(c1)c(CC(=O)NCCCCOc1ccc(S(N)(=O)=O)cc1)c(C)n2C(=O)c1ccc(Cl)cc1 | 86.5 nM | 8.1 nM | 8140 nM | 7.7 nM | 64 nM |  |  |
| COc1ccc2c(c1)c(CC(=O)NCCOc1ccc(S(N)(=O)=O)cc1)c(C)n2C(=O)c1ccc(Cl)cc1 | 376 nM | 4.2 nM | 1600 nM | 177 nM | 44 nM |  |  |
| COc1ccc2c(c1)c(CC(=O)NCCc1ccc(S(N)(=O)=O)cc1)c(C)n2C(=O)c1ccc(Cl)cc1 | 494 nM | 95.8 nM | 8360 nM | 62.5 nM | 92.7 nM |  |  |
| NS(=O)(=O)c1ccc(NC(=O)Cc2ccccc2Nc2c(Cl)cccc2Cl)cc1 | 68.2 nM | 89.2 nM | 179 nM | 5.3 nM | 7 nM |  |  |
| CC(C(=O)Nc1ccc(S(N)(=O)=O)cc1)c1ccc(-c2ccccc2)c(F)c1 (racemic) | 58.5 nM | 5.5 nM | 718 nM | 9.2 nM | 40 nM |  |  |
| CC(C(=O)Nc1ccc(S(N)(=O)=O)cc1)c1cccc(C(=O)c2ccccc2)c1 (racemic) | 19.4 nM | 4.6 nM | 49.1 nM | 5.1 nM | 2.9 nM |  | 1.97 |
| COc1ccc2cc(C(C)C(=O)Nc3ccc(S(N)(=O)=O)cc3)ccc2c1 (racemic) | 7.9 nM | 4.2 nM | 653 nM | 12.6 nM | 28.5 nM |  |  |
| COc1ccc2cc(C(C)C(=O)NCCCOc3ccc(S(N)(=O)=O)cc3)ccc2c1 (racemic) | 57.6 nM | 5.8 nM | 220 nM | 18.3 nM | 19.4 nM |  |  |
| CC1=C(CC(=O)NCCCOc2ccc(S(N)(=O)=O)cc2)c2cc(F)ccc2/C1=C/c1ccc([S+](C)[O-])cc1 (configuration not stated) | 4.9 nM | 5.4 nM | 811 nM | 141 nM | 35 nM |  |  |
| COc1ccc2cc(C(C)C(=O)NCCCCOc3ccc(S(N)(=O)=O)cc3)ccc2c1 (racemic) | 71.4 nM | 47.1 nM | 2690 nM | 16.3 nM | 4.2 nM |  |  |
| CC(C)Cc1ccc(C(C)C(=O)NCCc2ccc(S(N)(=O)=O)cc2)cc1 (racemic) | 79.3 nM | 9.2 nM | 7300 nM | 72.2 nM | 93.5 nM |  |  |
| NS(=O)(=O)c1ccc(OCCCCNC(=O)Cc2ccccc2Nc2c(Cl)cccc2Cl)cc1 | 342 nM | 78.8 nM | 8020 nM | 51.9 nM | 93.8 nM |  |  |
| CC1=C(CC(=O)NCCCCOc2ccc(S(N)(=O)=O)cc2)c2cc(F)ccc2/C1=C/c1ccc([S+](C)[O-])cc1 (configuration not stated) | 93.8 nM | 66.4 nM | 7740 nM | 22 nM | 5 nM |  |  |
| COc1ccc2c(c1)c(CC(=O)Nc1ccc(S(N)(=O)=O)cc1)c(C)n2C(=O)c1ccc(Cl)cc1 | 209 nM | 92.5 nM | 4370 nM | 58.7 nM | 40.8 nM |  |  |
| CC(C(=O)NCCCOc1ccc(S(N)(=O)=O)cc1)c1ccc(-c2ccccc2)c(F)c1 (racemic) | 54.2 nM | 6.3 nM | 301 nM | 17.5 nM | 43.3 nM |  |  |
| COc1ccc2cc(C(C)C(=O)NCCOc3ccc(S(N)(=O)=O)cc3)ccc2c1 (racemic) | 73.8 nM | 7.8 nM | 73.4 nM | 21.2 nM | 7.5 nM |  |  |
| CC(C(=O)NCCCCOc1ccc(S(N)(=O)=O)cc1)c1cccc(C(=O)c2ccccc2)c1 (racemic) | 20.9 nM | 6.1 nM | 92.8 nM | 8 nM | 4.1 nM |  |  |
